Laboratory results: ChEMBL document CHEMBL2176925, “Novel ¹⁸F-labeled benzoxazole derivatives as potential positron emission tomography probes for imaging of cerebral β-amyloid plaques in Alzheimer's disease” (J Med Chem, 2012)
pKi: −log10 of the molar value. Active and inactive are the calls of the source. The rule behind the calls is not given here.

Key:
[1] = Displacement of [125I]TZDM from amyloid beta (1 to 40) fibrils
[2] = system: Brain; assay: Drug uptake in iv dosed ICR mouse brain; type: ADME, organism-based; details: in vivo
[3] = Displacement of [125I]IMPY from amyloid beta (1 to 42) fibrils after 2 hrs by gamma-counting analysis
Outline: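 Competition binding with aggregated Aβ1-42 fibrils (60 nM final) and [125I]IMPY. Inhibitors were tested at 10⁻⁵–10⁻¹⁰ M (in ethanol) in 0.2 M PBS, pH 7.4, 1 mL, for 2 h at 37 °C with shaking. Nonspecific binding was defined with 1 μM IMPY. Bound ligand was collected by GF/B filtration and γ-counted. Ki was derived from IC50 via Cheng–Prusoff.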

[4] = n-Octanol-PBS buffer partition coefficient, log D of the compound at 370 kBq after 3 mins at pH 7.4; type: physicochemical
Outline: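 For log D, tubes containing n-octanol and PBS were vortexed 3 min at room temperature and centrifuged 5 min at 3000 rpm. Weighed samples of the octanol (100 μL) and buffer (500 μL) layers were counted. Log D is the log of the ratio of counts per gram, octanol to PBS.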

[5] = system: Brain; assay: Ratio of drug uptake in brain at 2 mins to drug uptake in brain at 60 mins in ddY mouse at 370 kBq/100 ul, iv; type: ADME, organism-based; details: in vivo
Outline: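 Tail-vein injection of 370 kBq/100 μL (saline, 5% EtOH) into male ddY mice (5 weeks, 20−22 g, n = 5). Brain excised at 2 and 60 min, weighed and γ-counted against diluted injectate. Uptake is %ID/g, and the ratio is brain at 2 min divided by brain at 60 min.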

[6] = system: Brain; assay: Drug uptake in ddY mouse brain at 370 kBq/100 ul, iv assessed per organ at 60 mins by gamma-counting analysis; type: ADME, organism-based; details: in vivo, 1 h
[7] = system: Brain; assay: Drug uptake in ddY mouse brain at 370 kBq/100 ul, iv assessed per organ at 2 mins by gamma-counting analysis; type: ADME, organism-based; details: in vivo
[8] = biological target: Amyloid-beta precursor protein (Homo sapiens) (UniProt P05067); assay: Binding affinity to amyloid beta plaques in […] brain at 370 kBq/100 ul after 1 hr by immunohistochemical staining method; details: tested as the 18F-labelled form
Outline: (§1)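 In vitro autoradiography on paraffin sections. Mouse: Tg C57BL6 APPswe/PSEN1 and wild-type, both 12 months old. Human: AD (person) and normal (person). Sections were deparaffinized through xylene and graded ethanol, held in PBS (0.2 M, pH 7.4) for 30 min, then incubated with tracer (370 kBq/100 μL) for 1 h at room temperature. Washes were 50% ethanol then water. Plates were exposed overnight. Plaques were confirmed by thioflavin-S or monoclonal Aβ1-42 antibody immunostaining.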

[9] = biological target: Amyloid-beta precursor protein (Homo sapiens) (UniProt P05067); assay: Binding affinity to amyloid beta plaques in […] brain at 370 kBq/100 ul after 1 hr by autoradiographic analysis; details: tested as the 18F-labelled form; outline: as §1
[10] = species: Mus musculus; assay: Binding affinity to amyloid beta plaques in transgenic C57BL6 mouse brain expressing APP Swedish mutant/PSEN1 at 370 kBq/100 ul after 1 hr by thioflavinS-staining method; type: tissue-based; details: tested as the 18F-labelled form; outline: as §1
[11] = species: Mus musculus; assay: Binding affinity to amyloid beta plaques in transgenic C57BL6 mouse brain expressing APP Swedish mutant/PSEN1 at 370 kBq/100 ul after 1 hr by autoradiographic analysis; type: tissue-based; details: tested as the 18F-labelled form; outline: as §1
[12] = system: Mus musculus; assay: Binding affinity to amyloid beta plaque in transgenic C57BL6 mouse hippocampus expressing APP Swedish mutant at 40.7 MBq, iv after 30 mins by thioflavinS-staining method; type: functional, organism-based; parameters: dose or concentration left out as unconfirmed; details: tested as the 18F-labelled form
Outline: (§2)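 Ex vivo: Tg2576 (C57BL6, APPsw) mice, 18 months old, and age-matched wild-type mice. Each received 40.7 MBq of tracer in 100 μL saline with 5% EtOH iv via the femoral vein and was decapitated 30 min later. Brains were frozen in dry ice and cut into 20 μm sections. Sections were exposed to an imaging plate for 8 h, then the same sections were stained with thioflavin-S.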

[13] = system: Mus musculus; assay: Binding affinity to amyloid beta plaque in transgenic C57BL6 mouse cortex expressing APP Swedish mutant at 40.7 MBq, iv after 30 mins by thioflavinS-staining method; type: functional, organism-based; parameters: dose or concentration left out as unconfirmed; details: tested as the 18F-labelled form; outline: as §2
[14] = system: Mus musculus; assay: Binding affinity to amyloid beta plaque in transgenic C57BL6 mouse hippocampus expressing APP Swedish mutant/PSEN1 at 40.7 MBq, iv after 30 mins by autoradiographic analysis; type: functional, organism-based; details: 40.7 M, tested as the 18F-labelled form
[15] = system: Mus musculus; assay: Binding affinity to amyloid beta plaque in transgenic C57BL6 mouse cortex expressing APP Swedish mutant/PSEN1 at 40.7 MBq, iv after 30 mins by autoradiographic analysis; type: functional, organism-based; details: 40.7 M, tested as the 18F-labelled form
[16] = system: Brain; assay: Drug uptake in ddY mouse brain at 370 kBq/100 ul, iv at 60 mins by gamma-counting analysis; type: ADME, organism-based; details: in vivo, 1 h
Outline: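 Normal male ddY mice (5 weeks, 20−22 g, n = 5) received 370 kBq of tracer in 100 μL saline with 5% EtOH via tail vein. Mice were sacrificed at set times after injection, and organs were excised, weighed and γ-counted against diluted injectate aliquots. Values are %ID per gram, except stomach and intestine as %ID per organ, given as mean ± SD of 5 mice.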

Chain of Amyloid-beta precursor protein (Homo sapiens) (P05067 whole entry): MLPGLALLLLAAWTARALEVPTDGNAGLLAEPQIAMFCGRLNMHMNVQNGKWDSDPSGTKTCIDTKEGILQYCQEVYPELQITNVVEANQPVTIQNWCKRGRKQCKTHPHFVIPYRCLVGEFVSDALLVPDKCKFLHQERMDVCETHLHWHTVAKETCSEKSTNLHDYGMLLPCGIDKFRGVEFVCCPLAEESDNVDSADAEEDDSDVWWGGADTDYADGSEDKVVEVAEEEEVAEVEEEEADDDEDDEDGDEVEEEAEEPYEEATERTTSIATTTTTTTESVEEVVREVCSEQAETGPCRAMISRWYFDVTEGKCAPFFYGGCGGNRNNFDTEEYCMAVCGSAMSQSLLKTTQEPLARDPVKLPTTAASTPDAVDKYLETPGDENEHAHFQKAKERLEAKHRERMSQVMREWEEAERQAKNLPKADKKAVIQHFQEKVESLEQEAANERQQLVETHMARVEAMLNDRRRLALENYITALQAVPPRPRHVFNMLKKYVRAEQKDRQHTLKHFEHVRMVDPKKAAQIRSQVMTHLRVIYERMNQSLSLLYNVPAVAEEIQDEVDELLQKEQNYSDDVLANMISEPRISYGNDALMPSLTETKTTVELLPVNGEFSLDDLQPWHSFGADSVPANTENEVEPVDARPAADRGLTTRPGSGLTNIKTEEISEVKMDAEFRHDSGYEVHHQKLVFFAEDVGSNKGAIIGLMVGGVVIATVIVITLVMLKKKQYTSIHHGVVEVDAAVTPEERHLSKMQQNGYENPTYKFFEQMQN

Row | SMILES | pKi [1] | Drug uptake [2] | pKi [3] | logD at 0.05 h [4] | Ratio [5] | also measured
1 | CN(C)c1ccc(-c2nc3cc(OCCOCCOCCF)ccc3o2)cc1 |  |  | 8.41 |  |  | Activity [8]: Active; Activity [9]: Active; Activity [10]: Active; Activity [11]: Active; Activity [12]: Active; Activity [13]: Active; Activity [14]: Active; Activity [15]: Active
2 | CNc1ccc(-c2cc3cc(OCCOCCOCC[18F])ccc3o2)cn1 |  |  | 8.62 | 3.11 | 2.34 | 
3 | CNc1ccc(-c2nc3cc(OCCOCCOCCF)ccc3o2)cc1 |  |  | 8.03 |  |  | Activity [8]: Active; Activity [9]: Active; Activity [10]: Active; Activity [11]: Active; Activity [12]: Active; Activity [13]: Active; Activity [14]: Active; Activity [15]: Active
4 | CN(C)c1ccc(-c2cc3cc(OCCOCCOCC[18F])ccc3o2)cn1 |  |  | 9.00 | 2.32 | 2.11 | 
5 | CNc1ccc(/C=C/c2ccc(OCCOCCOCC[18F])nc2)cc1 [FLORBETAPIR F 18] |  |  | 8.54 |  | 3.9 | Drug uptake [16]: 1.88 % ID/g

More lines, main results first:

Row | pKi [1] | Drug uptake [2] | pKi [3] | logD at 0.05 h [4] | Ratio [5] | SMILES | also measured
6 | 9.40 | < 1.5 %ID |  |  |  | Oc1ccc(-c2cc3cc([125I])ccc3o2)cc1 | 
7 | 9.10 |  | 9.10 | 2.09 | 1.13 | CN(C)c1ccc(-c2nc3ccc([125I])cc3o2)cc1 | Drug uptake [6]: 1.26 %ID; Drug uptake [7]: 1.43 %ID
8 |  |  | 8.41 | 3.73 | 2.11 | CNc1ccc(-c2cc3cc(OCCOCCOCC[18F])ccc3o2)cc1 | 
9 | 9.40 | < 1.5 %ID |  |  |  | CN(C)c1ccc(-c2cc3cc([125I])ccc3o2)cc1 | 
10 | 9.40 | < 1.5 %ID |  |  |  | CNc1ccc(-c2cc3cc([125I])ccc3o2)cc1 | 
11 | 9.40 | < 1.5 %ID |  |  |  | CN(C)c1ccc(-c2cc3ccc([125I])cc3o2)cc1 | 
12 |  |  | 8.70 | 2.94 | 1.03 | CN(C)c1ccc(-c2cc3cc(OCCOCCOCC[18F])ccc3o2)cc1 | 
